{"data": "Experimental data pooled from the literature", "BTK": "Tyrosine-protein kinase BTK (BTK, Homo sapiens, UniProt Q06187)"}
{"Compound": "COc1cc2ncnc(Nc3ccc(Oc4ccccc4)c(C)c3C)c2cc1OC", "target": "BTK", "effect on": "enzyme activity", "action": "inhibitor", "tested at": "1 µM", "inhibition [%]": 33}
{"Compound": "CNc1cccc2cc(C(=O)Nc3ccc(C(=O)O)cc3)c(=O)[nH]c12", "target": "BTK", "effect on": "enzyme activity", "action": "inhibitor", "tested at": "10 µM", "inhibition [%]": 2.1}
{"Compound": "CN(C)C1CCN(CC#Cc2nn(C3CCCC3)c3nc(NCc4ccccc4)ncc23)C1 (stereo not drawn)", "target": "BTK", "effect on": "enzyme activity", "action": "inhibitor", "method": "FRET", "tested at": "0.1 µM", "inhibition [%]": 8}
{"Compound": "CC/C(=N\\NC(=O)NCc1cccc(O)c1)c1ccc(O)c(C)c1O", "target": "Tyrosine-protein kinase BTK (BTK, Homo sapiens, UniProt Q06187, C481S)", "effect on": "enzyme activity", "action": "inhibitor", "tested at": "0.1 µM", "inhibition [%]": -1.8}
{"Compound": "CCN(CC)CCNC(=O)c1c(C)[nH]c(/C=C2\\C(=O)Nc3ccc(F)cc32)c1C", "target": "BTK", "effect on": "enzyme activity", "action": "inhibitor", "tested at": "10 µM", "inhibition [%]": 85}
{"Compound": "CCN(CC)CCNC(=O)c1c(C)[nH]c(/C=C2\\C(=O)Nc3ccc(F)cc32)c1C", "target": "BTK", "effect on": "binding", "method": "competition with immobilised ligand", "tested at": "0.1 µM", "inhibition [%]": 91.3}
{"Compound": "CNCc1ccc(-c2cc(-c3nc(-c4ccc(S(=O)(=O)C(C)C)cc4)cnc3N)on2)cc1", "target": "BTK", "effect on": "enzyme activity", "action": "inhibitor", "tested at": "2 µM", "inhibition [%]": 6}
{"Compound": "CS(=O)(=O)Nc1cccc(-c2csc(NC(=O)CSc3nc4nccnc4c(=O)n3CCc3ccccc3)n2)c1", "target": "BTK", "effect on": "enzyme activity", "action": "inhibitor", "tested at": "10 µM", "inhibition [%]": 3}
{"Compound": "Cc1ccc(Nc2nccc(N(C)c3ccc4c(C)n(C)nc4c3)n2)cc1S(N)(=O)=O", "target": "BTK", "effect on": "enzyme activity", "action": "inhibitor", "tested at": "10 µM", "inhibition [%]": 72}
{"Compound": "C=CC(=O)Nc1cc(Nc2nccc(Nc3cc(Cl)c(F)cc3C(C)(C)O)n2)c(OC)cc1N1CC[C@@H](N(C)C)C1", "target": "BTK", "effect on": "enzyme activity", "action": "inhibitor", "tested at": "1 µM", "inhibition [%]": 96}
{"Compound": "CNC(=O)c1cc(Oc2ccc(NC(=O)Nc3ccc(Cl)c(C(F)(F)F)c3)cc2)ccn1", "target": "BTK", "effect on": "enzyme activity", "action": "inhibitor", "tested at": "0.3 µM", "inhibition [%]": 1}
{"Compound": "CC#CC(=O)N1CCC[C@H]1c1nc(-c2ccc(C(=O)Nc3ccccn3)cc2)c2c(N)nccn12", "target": "BTK", "effect on": "enzyme activity", "action": "inhibitor", "method": "radiometric", "tested at": "0.1 µM", "inhibition [%]": 83}
